Calls of active or inactive are those of the source. The calls are words filed in the database; no cut-off is given here.
How the values were obtained:
Histone deacetylase [1] = test: Inhibition of HDAC in cisplatin resistant human A2780 cells after 18 hrs by fluorescence assay; assay type: cell-based
Histone deacetylase [2] = test: Inhibition of HDAC in human A2780 cells after 18 hrs by fluorescence assay; assay type: cell-based
A2780 [3] = test: Cytotoxicity against human A2780 cells after 72 hrs by MTT assay; assay type: functional, cell-based; details: A2780, 72 h
[4] = system: A2780 CisR (Homo sapiens); test: cells; details: 72 h
A2780 [5] = test: Cytotoxicity against cisplatin resistant human A2780 cells up to 100 uM after 72 hrs by MTT assay; assay type: functional, cell-based
Summary of the method: (§1)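 A2780 or its cisplatin-resistant subclone A2780CisR, seeded 5000 cells/well, grown in RPMI 1640 with 10% FCS at 37 °C, 5% CO2. Compound exposure began 24 h after seeding and lasted 72 h. MTT (5 mg/mL in PBS) was added, formazan dissolved in DMSO, absorbance read at 544 and 690 nm. IC50 from four-parameter logistic fit, ≥3 experiments in triplicate.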

A2780 [6] = test: Cytotoxicity against human A2780 cells up to 100 uM after 72 hrs by MTT assay; assay type: functional, cell-based; summary of the method: as §1

IC50 (Histone deacetylase [1]) [µM] | IC50 (Histone deacetylase [2]) [µM] | IC50 [4] [µM] | SMILES | IC50 (A2780 [3]) [µM] | Activity (A2780 [5]) | Activity (A2780 [6])
43.9 | 34 | 86.9 | Nc1ccccc1NC(=O)CCCCCONC(=O)Nc1ccccc1 | 62.5 |  | 
5.38 | 7.63 | 8.12 | Cc1cccc(NC(=O)NOCCCCCC(=O)NO)c1 | 8.33 |  | 
0.9 | 1.06 | 7.87 | O=C(CCCCCONC(=O)Nc1cccc2ccccc12)NO | 7.63 |  | 
5.73 | 6.64 | 18.2 | COc1ccc(NC(=O)NOCCCCCC(=O)NO)cc1 | 10.3 |  | 
8.86 | 11.7 | 30.1 | Cc1ccccc1NC(=O)NOCCCCCC(=O)NO | 23 |  | 
 |  | > 100 | O=C(O)CCCCCONC(=O)Nc1cccc2ccccc12 | > 100 | inactive | inactive
15.4 | 17.1 | 33.8 | Cc1ccccc1C(=O)NOCCCCCC(=O)NO | 25.6 |  | 
> 100 | > 100 | 72.5 | O=C(O)CCCCCONC(=O)Nc1ccccc1 | 23.5 |  | 
16.6 | 15.2 | 35.2 | O=C(CCCCONC(=O)Nc1ccccc1)NO | 62.6 |  | 
1.26 | 1.58 | 5.72 | O=C(CCCCCONC(=O)c1ccccc1)NO | 8.33 |  | 
2 | 2.57 | 60.3 | O=C(CCCCCONC(=O)c1ccc(F)cc1)NO | 16.4 |  | 
> 100 | > 100 | > 100 | CN(O)C(=O)CCCCCONC(=O)Nc1ccccc1 | 87.9 |  | 
0.85 | 1.07 | 11.6 | O=C(CCCCCONC(=O)Nc1cnc2ccccc2c1)NO | 10.8 |  | 
1.95 | 2.09 | 30.8 | O=C(CCCCCONC(=O)c1ccc(C(F)(F)F)cc1)NO | 9.53 |  | 
1.32 | 1.41 | 8.8 | CC(C)(C)c1ccc(NC(=O)NOCCCCCC(=O)NO)cc1 | 6.34 |  | 
